Reference: ChEMBL document CHEMBL4393708, “Pyridinylimidazoles as dual glycogen synthase kinase 3β/p38α mitogen-activated protein kinase inhibitors” (Eur J Med Chem, 2019)

What was measured:
[1] = target: T1, Mitogen-activated protein kinase 14 (Homo sapiens, UniProt Q16539); assay: Inhibition of p38alpha MAPK (unknown origin) using ATF-2 as substrate after 1 hr by ELISA
[2] = target: Glycogen synthase kinase-3 beta (Homo sapiens, UniProt P49841); assay: Competitive inhibition of human recombinant full length GSK3beta using YRRAAVPPSPSLSRHSSPHQ(pS)EDEEE as substrate preincubated with enzyme for 10 mins followed by substrate and 25 uM ATP addition measured after 60 mins by ADP-Glo luminescence assay
Chain of Glycogen synthase kinase-3 beta (P49841 whole entry): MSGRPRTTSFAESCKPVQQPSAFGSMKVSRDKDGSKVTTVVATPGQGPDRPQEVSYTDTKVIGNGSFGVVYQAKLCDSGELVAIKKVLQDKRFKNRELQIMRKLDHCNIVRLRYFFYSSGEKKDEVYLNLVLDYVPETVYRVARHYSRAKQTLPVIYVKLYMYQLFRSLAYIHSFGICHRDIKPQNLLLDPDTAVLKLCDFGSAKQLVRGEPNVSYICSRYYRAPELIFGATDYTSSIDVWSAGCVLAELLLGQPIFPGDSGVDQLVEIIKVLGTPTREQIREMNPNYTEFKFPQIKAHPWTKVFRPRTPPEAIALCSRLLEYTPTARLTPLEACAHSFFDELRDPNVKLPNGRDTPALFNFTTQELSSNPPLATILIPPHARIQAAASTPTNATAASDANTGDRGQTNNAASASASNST
In short: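 Compounds in serial dilutions were preincubated with kinase for 10 min at rt. Substrate/ATP was then added and the reaction ran 60 min at rt. ADP-Glo reagent 60 min, detection reagent 30 min, then luminescence read (500 ms integration).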

[3] = target: T1, Mitogen-activated protein kinase 14; assay: Inhibition of human recombinant p38alpha MAPK upto 10000 nM using Ulight-CFFKNIVTPRTPPPSQGK-amide as substrate measured after 30 mins by LANCE assay relative to control
[4] = Drug uptake in RjOrl:Swiss CD-1 mouse brain at 10 mg/kg, iv administered as single dose measured after 2 hrs by LC-MS analysis; type: ADME, organism-based; settings: read-out: Drug uptake
In short: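 Adult male RjOrl:Swiss CD-1 mice got one intravenous dose of 10 mg/kg. Plasma was sampled at 10, 30 and 120 min. After the last sample the mice were sacrificed and brains dissected. Blood and brain samples were prepared and analysed by LC-MS for parent and sulfoxide metabolite; brain levels reported as ng/g.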

[5] = target: Glycogen synthase kinase-3 alpha (Homo sapiens, UniProt P49840); assay: Inhibition of human recombinant full length GSK3alpha using YRRAAVPPSPSLSRHSSPHQ(pS)EDEEE as substrate preincubated with enzyme for 10 mins followed by substrate and 25 uM ATP addition measured after 60 mins by ADP-Glo luminescence assay
Chain of Glycogen synthase kinase-3 alpha (P49840 whole entry): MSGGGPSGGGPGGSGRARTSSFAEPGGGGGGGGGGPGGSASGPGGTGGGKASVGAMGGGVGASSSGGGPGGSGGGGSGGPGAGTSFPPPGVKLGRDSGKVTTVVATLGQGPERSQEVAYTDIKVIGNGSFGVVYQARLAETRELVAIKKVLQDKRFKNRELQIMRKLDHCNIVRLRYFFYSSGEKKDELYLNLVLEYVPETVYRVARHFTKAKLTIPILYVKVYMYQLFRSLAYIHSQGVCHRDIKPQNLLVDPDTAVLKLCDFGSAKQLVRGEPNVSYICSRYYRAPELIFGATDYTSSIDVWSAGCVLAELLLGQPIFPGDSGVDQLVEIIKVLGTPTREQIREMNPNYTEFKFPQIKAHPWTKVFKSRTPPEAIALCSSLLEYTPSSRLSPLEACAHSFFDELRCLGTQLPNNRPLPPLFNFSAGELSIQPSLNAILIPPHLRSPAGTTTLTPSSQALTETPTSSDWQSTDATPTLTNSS
In short: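 Recombinant human GSK3α at 0.50 ng/µL, 25 µM ATP, 0.2 µg/µL substrate G50-58, serial compound dilutions. Kinase was preincubated with compound 10 min at rt, then run 60 min at rt after substrate/ATP addition. ADP-Glo reagent 60 min, detection reagent 30 min, luminescence read. Uninhibited-kinase and ATP/substrate-only controls were included.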

Blood = assay: Inhibition of LPS-induced TNFalpha production in human whole blood preincubated with compound for 15 mins followed by LPS addition measured after 2.5 hrs by ELISA; type: functional, tissue-based
Homo sapiens = species: Homo sapiens; assay: Selectivity ratio, Ratio of IC50 for human recombinant full length GSK3beta to IC50 for p38alpha MAPK (unknown origin)
In short: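 GSK3β was measured by ADP-Glo using 0.58 ng/µL recombinant human enzyme, 25 µM ATP and 0.2 µg/µL substrate peptide G50-58. Kinase was preincubated with serial compound dilutions for 10 min at rt, then reacted for 60 min at rt, with luminescence read-out. p38α inhibition was measured by ELISA.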

[6] = Metabolic stability in human liver microsomes assessed as parent compound remaining after 240 mins by LC-MS analysis relative to control; type: ADME, Microsome; settings: read-out: Stability
[7] = Metabolic stability in human liver microsomes assessed as parent compound remaining after 60 mins by LC-MS analysis relative to control; type: ADME, Microsome; settings: read-out: Stability
[8] = Metabolic stability in human liver microsomes assessed as parent compound remaining after 120 mins by LC-MS analysis relative to control; type: ADME, Microsome; settings: read-out: Stability
[9] = Metabolic stability in human liver microsomes assessed as parent compound remaining after 20 mins by LC-MS analysis relative to control; type: ADME, Microsome; settings: read-out: Stability
[10] = Metabolic stability in human liver microsomes assessed as parent compound remaining after 10 mins by LC-MS analysis relative to control; type: ADME, Microsome; settings: read-out: Stability
[11] = Metabolic stability in human liver microsomes assessed as parent compound remaining after 30 mins by LC-MS analysis relative to control; type: ADME, Microsome; settings: read-out: Stability
[12] = Metabolic stability in human liver microsomes assessed as parent compound remaining after 180 mins by LC-MS analysis relative to control; type: ADME, Microsome; settings: read-out: Stability

T1 sequence (Q16539 whole entry): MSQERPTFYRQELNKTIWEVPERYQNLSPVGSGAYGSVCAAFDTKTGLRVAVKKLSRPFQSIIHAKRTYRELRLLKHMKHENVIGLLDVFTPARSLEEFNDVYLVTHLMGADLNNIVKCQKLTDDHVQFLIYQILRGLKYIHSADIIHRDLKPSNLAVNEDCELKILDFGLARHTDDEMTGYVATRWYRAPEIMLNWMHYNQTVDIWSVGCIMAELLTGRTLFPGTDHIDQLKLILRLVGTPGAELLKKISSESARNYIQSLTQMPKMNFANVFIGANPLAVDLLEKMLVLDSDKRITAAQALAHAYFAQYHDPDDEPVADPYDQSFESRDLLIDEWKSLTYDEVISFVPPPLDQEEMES

Structure (SMILES)	IC50 [1]	IC50 [2]	also measured
O=C(Nc1cc(-c2[nH]c(SCc3ccccc3)nc2-c2ccc(F)cc2)ccn1)C1CCCC1	20 nM	663 nM	–
COc1cc(CC(=O)Nc2cc(-c3[nH]c(SC)nc3-c3ccc(F)cc3)ccn2)cc(OC)c1OC	13 nM	510 nM	–
CSc1nc(-c2ccc(F)cc2)c(-c2ccnc(NC(=O)CC3CC3)c2)[nH]1	15 nM	215 nM	–
O=C(Nc1cc(-c2[nH]c(-c3ccccc3)nc2-c2ccc(F)cc2)ccn1)C1CC1	27 nM	570 nM	–
CSc1nc(-c2ccnc(NC(=O)C3CC3)c2)c(-c2ccc(F)cc2)n1C	1600 nM	1780 nM	–
O=C(Nc1cc(-c2[nH]cnc2-c2ccc(F)cc2)ccn1)C1CC1	19 nM	64 nM	–
Cc1nc(-c2ccc(F)cc2)c(-c2ccnc(NC(=O)C3CC3)c2)[nH]1	19 nM	53 nM	–
CSc1nc(-c2ccc(F)cc2)c(-c2ccnc(NC(=O)C3CCC(=O)C3)c2)[nH]1 (centres undefined)	21 nM	73 nM	–
CSc1nc(-c2ccc(F)cc2)c(-c2ccnc(NC(=O)C3CC3)c2)n1C	222 nM	638 nM	–
COc1cc(CCC(=O)Nc2cc(-c3[nH]c(SCc4ccccc4)nc3-c3ccc(F)cc3)ccn2)cc(OC)c1OC	61 nM	1150 nM	–
CSc1nc(-c2ccc(F)cc2)c(-c2ccnc(NC(=O)CCc3ccc(C(F)(F)F)cc3)c2)[nH]1	27 nM	956 nM	–
CSc1nc(-c2ccc(F)cc2)c(-c2ccnc(NC(=O)C3(C(F)(F)F)CC3)c2)[nH]1	184 nM	> 10000 nM	–
CSc1nc(-c2ccc(F)cc2)c(-c2ccnc(NC(=O)CN3CCCC3=O)c2)[nH]1	23 nM	126 nM	–
Cc1ncc(-c2ccnc(NC(=O)C3CC3)c2)[nH]1	–	1680 nM	inhibition [3]: 1%
CSc1nc(-c2ccc(F)cc2)c(-c2ccnc(NC(=O)[C@H]3C[C@@H](Cl)C3)c2)[nH]1	18 nM	170 nM	–
C[S+]([O-])c1nc(-c2ccc(F)cc2)c(-c2ccnc(NC(=O)C3CC3)c2)[nH]1 (centres undefined)	44 nM	236 nM	concentration at 2 h [4]: 65.8 ng/g; IC50 [5]: 1340 nM
O=C(Nc1cc(-c2[nH]c(SCc3ccccc3)nc2-c2ccc(F)cc2)ccn1)C1CC1	41 nM	229 nM	IC50 [5]: 853 nM
CSc1nc(-c2ccc(F)cc2)c(-c2ccnc(NC(=O)c3ccccn3)c2)[nH]1	42 nM	> 10000 nM	–
COc1cc(CCC(=O)Nc2cc(-c3[nH]c(SC)nc3-c3ccc(F)cc3)ccn2)cc(OC)c1OC	88 nM	363 nM	IC50 [5]: 2050 nM

Structure (SMILES)	IC50 [1]	IC50 [2]	also measured
CSc1nc(-c2ccc(F)cc2)c(-c2ccnc(NC(=O)[C@@H]3C[C@H]3c3ccccc3)c2)[nH]1 (relative stereo)	15 nM	808 nM	–
C[S+]([O-])c1ccc(-c2nc(-c3ccc(F)cc3)c(-c3ccncc3)[nH]2)cc1 (centres undefined) [SB-203580]	–	–	IC50 (Blood): 3200 nM
O=C(Nc1cc(-c2[nH]c(CCc3ccccc3)nc2-c2ccc(F)cc2)ccn1)C1CC1	20 nM	133 nM	–
CC(=O)Nc1cc(-c2[nH]c(SCc3ccccc3)nc2-c2ccc(F)cc2)ccn1	51 nM	560 nM	–
C[S+]([O-])c1nc(-c2ccc(F)cc2)c(-c2ccnc(NC(=O)C3CCC3)c2)[nH]1 (centres undefined)	29 nM	428 nM	–
CSc1nc(-c2ccc(F)cc2)c(-c2ccnc(NC(=O)Cc3ccc(C(F)(F)F)cc3)c2)[nH]1	29 nM	3240 nM	–
CSc1nc(-c2ccc(F)cc2)c(-c2ccnc(NC(=O)[C@H]3C[C@H](Cl)C3)c2)[nH]1	38 nM	395 nM	–
CSc1nc(-c2ccc(F)cc2)c(-c2ccnc(NC(=O)C3CCC3)c2)[nH]1	27 nM	132 nM	–
COc1ccc(CCC(=O)Nc2cc(-c3[nH]c(SC)nc3-c3ccc(F)cc3)ccn2)cc1	55 nM	542 nM	–
O=C(Cc1ccc(F)cc1)Nc1cc(-c2[nH]c(SCc3ccccc3)nc2-c2ccc(F)cc2)ccn1	3 nM	1500 nM	Ratio IC50 (Homo sapiens): > 500; remaining at 4 h [6]: 66%
CSc1nc(-c2ccc(F)cc2)c(-c2ccnc(NC(C)=O)c2)[nH]1	45 nM	152 nM	–
COc1cccc(CCC(=O)Nc2cc(-c3[nH]c(SC)nc3-c3ccc(F)cc3)ccn2)c1	36 nM	471 nM	–
CSc1nc(-c2ccc(F)cc2)c(-c2ccnc(NC(=O)C3CCCC3)c2)[nH]1	40 nM	136 nM	–
CSc1nc(-c2ccc(F)cc2)c(-c2ccnc(NC(=O)C3CC(=O)C3)c2)[nH]1	20 nM	183 nM	–
CSc1nc(-c2ccc(F)cc2)c(-c2ccnc(NC(=O)c3ccoc3)c2)[nH]1	22 nM	3650 nM	–
CSc1nc(-c2ccc(F)cc2)c(-c2ccnc(NC(=O)C3CCCO3)c2)[nH]1 (centres undefined)	28 nM	527 nM	–
CSc1nc(-c2ccc(F)cc2)c(-c2ccnc(NCC3CC3)c2)[nH]1	14 nM	> 10000 nM	–
O=C(Nc1cc(-c2[nH]c(Cc3ccccc3)nc2-c2ccc(F)cc2)ccn1)C1CC1	18 nM	59 nM	remaining at 1 h [7]: 69.4%; remaining at 2 h [8]: 69.8%; remaining at 4 h [6]: 66.1%; remaining at 20 min [9]: 83.6%; remaining at 10 min [10]: 92.4%; remaining at 0.5 h [11]: 78.1%; remaining at 3 h [12]: 68.7%; IC50 [5]: 428 nM
O=C(Nc1cc(-c2[nH]c(-c3ccco3)nc2-c2ccc(F)cc2)ccn1)C1CC1	18 nM	156 nM	–
